Active and inactive are the calls of the source. The calls are words filed in the database; no cut-off is given here.
Columns and labels:
MDA-MB-435 [1] = experiment: Antiproliferative activity against human MDA-MB-435 cell line assessed as inhibition of cell proliferation measured after 48 hrs by SRB assay; type: functional, cell-based; conditions: MDA-MB-435, 48 h
Procedure, shortened: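 MDA-MB-435 melanoma cells were assessed by sulforhodamine B assay. IC50 is the mean ± SD of at least three independent experiments, each run in triplicate.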

U-251 [2] = experiment: Cytotoxicity against human U251 cell line assessed as inhibition of cell growth after 48 hrs by SRB assay; type: functional, cell-based; conditions: U-251, 48 h
[3] = Inhibition of bovine tubulin polymerization assessed as reduction in extent of assembly preincubated for 15 mins followed by addition of reaction mixture measured after 20 mins by turbidimetric assay; design: species or system Bos taurus
Procedure, shortened: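 After chilling, GTP was added (0.4 mM final). Turbidity at 350 nm was read after a jump from 0 °C to 30 °C.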

[4] = Relative resistance, ratio of IC50 for inhibition of beta3 Tubulin (unknown origin) expressed in human HeLa cell line assessed as inhibition of cell proliferation to IC50 antiproliferative activity against human HeLa cells
[5] = Relative resistance, ratio of IC50 for antiproliferative activity against human SK-OV-3 MDR-1-6/6 cells expressing Pgp to IC50 antiproliferative activity against human SK-OV-3 cells; type: functional
U-251 [6] = experiment: Antitumour activity against human U251 cells xenografted in NCr athymic nude nu/nu mouse assessed as decrease in tumour growth at 17.5 mg/kg twice in a week; type: functional, organism-based
A549 = experiment: Cytotoxicity against human A549 cells assessed as inhibition of cell growth measured after 48 hrs by SRB assay; type: functional
HOP-92 = experiment: Cytotoxicity against human HOP-92 cells assessed as inhibition of cell growth measured after 48 hrs by SRB assay; type: functional
SNB-19 = experiment: Cytotoxicity against human SNB-19 cells assessed as inhibition of cell growth measured after 48 hrs by SRB assay; type: functional
SNB-75 = experiment: Cytotoxicity against human SNB-75 cells assessed as inhibition of cell growth measured after 48 hrs by SRB assay; type: functional
ACHN = experiment: Cytotoxicity against human ACHN cells assessed as inhibition of cell growth measured after 48 hrs by SRB assay; type: functional
CAKI-1 = experiment: Cytotoxicity against human CAKI-1 cells assessed as inhibition of cell growth measured after 48 hrs by SRB assay; type: functional
RXF 393 = experiment: Cytotoxicity against human RXF 393 cells assessed as inhibition of cell growth measured after 48 hrs by SRB assay; type: functional
TK-10 = experiment: Cytotoxicity against human TK-10 cells assessed as inhibition of cell growth measured after 48 hrs by SRB assay; type: functional
HCT-116 = experiment: Cytotoxicity against human HCT-116 cells assessed as inhibition of cell growth measured after 48 hrs by SRB assay; type: functional
OVCAR-3 = experiment: Cytotoxicity against human OVCAR-3 cells assessed as inhibition of cell growth measured after 48 hrs by SRB assay; type: functional
OVCAR-4 = experiment: Cytotoxicity against human OVCAR-4 cells assessed as inhibition of cell growth measured after 48 hrs by SRB assay; type: functional
OVCAR-8 = experiment: Cytotoxicity against human OVCAR-8 cells assessed as inhibition of cell growth measured after 48 hrs by SRB assay; type: functional
NCI/ADR-RES = experiment: Cytotoxicity against human NCI/ADR-RES cells assessed as inhibition of cell growth measured after 48 hrs by SRB assay; type: functional
SK-OV-3 = experiment: Cytotoxicity against human SK-OV-3 cells assessed as inhibition of cell growth measured after 48 hrs by SRB assay; type: functional
Malme-3M = experiment: Cytotoxicity against human Malme-3M cells assessed as inhibition of cell growth measured after 48 hrs by SRB assay; type: functional
MDA-MB-435 [7] = experiment: Cytotoxicity against human MDA-MB-435 cells assessed as inhibition of cell growth measured after 48 hrs by SRB assay; type: functional
DU-145 = experiment: Cytotoxicity against human DU-145 cells assessed as inhibition of cell growth measured after 48 hrs by SRB assay; type: functional
BT-549 = experiment: Cytotoxicity against human BT-549 cells assessed as inhibition of cell growth measured after 48 hrs by SRB assay; type: functional
T47D = experiment: Cytotoxicity against human T47D cells assessed as inhibition of cell growth measured after 48 hrs by SRB assay; type: functional
HL-60(TB) = experiment: Cytotoxicity against human HL-60(TB) cells assessed as inhibition of cell growth measured after 48 hrs by SRB assay; type: functional
MOLT-4 = experiment: Cytotoxicity against human MOLT-4 cells assessed as inhibition of cell growth measured after 48 hrs by SRB assay; type: functional

For `COc1cccc2cc(N(C)c3nc(C)nc4c3CCC4)ccc12`, which IC50 (MDA-MB-435 [1]) is on record?
The IC50 was 2.8 nM.

And the IC50 (U-251 [2])?
Its IC50 is 17.6 nM.

And the IC50 [3]?
Its IC50 is 980 nM.

And the “Ratio IC50” value [4]?
Its value is 0.8.

And the “Ratio IC50” value [5]?
The value was 2.1.

And the inhibition (U-251 [6])?
Its inhibition is “Active”.

And the GI50 (A549)?
Its GI50 is < 10 nM.

What about the GI50 (HOP-92) of the same compound?
The GI50 was 28.5 nM.

What about the GI50 (SNB-19) of the same compound?
The GI50 was < 10 nM.

What about the GI50 (SNB-75) of the same compound?
The GI50 was 1890 nM.

What about the GI50 (ACHN) of the same compound?
Its GI50 is < 10 nM.

And the GI50 (CAKI-1)?
Its GI50 is < 10 nM.

And the GI50 (RXF 393)?
The GI50 was < 10 nM.

And the GI50 (TK-10)?
The GI50 was 9320 nM.

What about the GI50 (HCT-116) of the same compound?
Its GI50 is < 10 nM.

What about the GI50 (OVCAR-3) of the same compound?
The GI50 was < 10 nM.

What about the GI50 (OVCAR-4) of the same compound?
Its GI50 is 10.9 nM.

What about the GI50 (OVCAR-8) of the same compound?
The GI50 was < 10 nM.

What about the GI50 (NCI/ADR-RES) of the same compound?
Its GI50 is < 10 nM.

What about the GI50 (SK-OV-3) of the same compound?
The GI50 was < 10 nM.

And the GI50 (Malme-3M)?
Its GI50 is 11500 nM.

What about the GI50 (MDA-MB-435 [7]) of the same compound?
Its GI50 is < 10 nM.

And the GI50 (DU-145)?
Its GI50 is < 10 nM.

And the GI50 (BT-549)?
Its GI50 is < 10 nM.

What about the GI50 (T47D) of the same compound?
The GI50 was < 10 nM.

What about the GI50 (HL-60(TB)) of the same compound?
Its GI50 is < 10 nM.

What about the GI50 (MOLT-4) of the same compound?
Its GI50 is < 10 nM.
